High-throughput results as filed in PubChem BioAssay.
KCNQ1 act = potentiates or activates the human KCNQ1 potassium channel. 0.35% of 310,000 active. AID 2648. B-score at 10 µM. CHO-K1 KCNQ1, thallium flux FluxOR fluorescence; stronger effect = higher value. P51787;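 active = fluorescence ratio B-score, a plate-corrected score, at least three library SD, with initial intensity B-score within 5 SD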
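System: Stable KCNQ1 CHO-K1 line | Incubation: 90 min dye loading and 20 min compound exposure, both at room temperature | Measure: Ratio B score | Medium: Assay buffer for compound exposure, DMSO matched across wells | Compound dosing: Single-concentration screen | Probe or stimulus: K+/Tl+ depolarizing stimulus | Measured by: Kinetic FluxOR fluorescence, 10 s baseline plus 110 s post-stimulus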
hERG protect = shields human hERG channel from block by proarrhythmic agents. 0.51% of 310,000 active. CHO-hERG, FluxOR thallium flux, dofetilide IC70 present. activation (rescue from dofetilide block), less the hit threshold, % at 10 µM. AID 1511;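 active = activation above the mean of controls blocked by dofetilide plus 5 SD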;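 note: thallium influx through hERG after potassium depolarization seen as dye fluorescence rise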
KCNK9 inh = blocks the human KCNK9 two-pore domain potassium channel | AID 488922 | Q9NPC2 | HEK293 KCNK9, FluxOR thallium flux fluorescence; stronger effect = lower value | B-score at 10 µM | 1.2% of 310,000 active;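 active = ratio B-score over 3 SD below the library mean, with starting fluorescence within 5 SD of its mean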;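 note: negative B-score means less thallium flux so channel inhibition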
KCNQ1 block = human KCNQ1 channel inhibition | 1.3% of 310,000 active | CHO-K1 KCNQ1, FluxOR thallium flux fluorescence; stronger effect = higher value | P51787 | B-score at 10 µM;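 active = compounds whose thallium flux B-score, printed positive for inhibition, exceeds three library SD while starting fluorescence stays within three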;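 note: channel opened by potassium depolarization with thallium stimulus after 20 min compound exposure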
KCNK3 block = human KCNK3 channel inhibition, primary screen | O14649 | CHO-KCNK3 thallium flux, FluxOR fluorescence; stronger effect = lower value | B-score at 10 µM | 0.84% of 340,000 active | AID 602410;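 active = B-score under library mean minus 4 SD, starting fluorescence ratio at most library mean plus 5 SD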;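 note: more negative B-score means stronger inhibition of thallium flux through KCNK3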
Kir21 block = inhibitors of mouse Kir2.1 inward-rectifier potassium channel | P35561 | AID 1672 | HEK293-Kir2.1, FluxOR thallium flux fluorescence; stronger effect = lower value | 0.85% of 310,000 active | B-score at 10 µM;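 active = fluorescence ratio B-score at or below minus 3 SD of library scores, with starting-brightness B-score within 2 SD, cut at about -4.2 in these data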;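 note: channel flux triggered by added potassium and thallium sulfate stimulus; B-score of peak minus minimum fluorescence over baseline after thallium stimulus; more negative B-score means stronger Kir2.1 block with less thallium influx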
KCNQ1 inh valid = human KCNQ1 channel inhibition, validation assay | shares compounds with KCNQ1 block | KCNQ1 cell line, FluxOR thallium flux fluorescence | inhibition, % at 10 µM | 93% of 1,600 active | AID 588353;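 active = primary screen active, with duplicate mean exceeding buffer control mean plus 3 SD of buffer wells, cut at about 28% in these data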
CHO Tl flux = activity in parental CHO cells lacking KCNQ1 | shares compounds with KCNQ1 block | parental CHO-K1, FluxOR thallium flux fluorescence ratio; stronger effect = lower value; zero means no signal rise above baseline | fluorescence ratio (Tl flux) at 10 µM | 21% of 1,600 active;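 active = mean of duplicate thallium-flux fluorescence ratios in parental host cells more than 5 SD below the buffer control mean, cut at about 0.38 in these data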;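 note: ratio is peak minus minimum fluorescence divided by baseline fluorescence; actives read low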
KCNQ1 ephys val = human KCNQ1 inhibition validated by electrophysiology | KCNQ1-CHO cells, automated patch clamp current | calls only at 10 µM | 20% of 490 active | shares compounds with KCNQ1 block;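 active = KCNQ1 current drop exceeding 3 SD of negative control wells, seen in both duplicate runs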;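 note: steady state current during a 2 s step from -80 to +40 mV; negative values mean current inhibition and positive values mean potentiation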
KCNQ2 spec = KCNQ1 inhibitor that also blocks rat KCNQ2 channel. shares compounds with KCNQ1 block. 71% of 1,600 active. KCNQ2 cells, FluxOR thallium flux fluorescence. AID 651746. inhibition, % at 10 µM;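 active = mean percent inhibition of the KCNQ2 thallium signal more than 5 SD above the buffer-only control wells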;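 note: KCNQ2 expressed in CHO cells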
KCNQ1-KCNE1 inh = human KCNQ1/KCNE1 inhibition in KCNQ1 specificity screen. inhibition, % at 10 µM. shares compounds with KCNQ1 block. 77% of 1,600 active. AID 652147. KCNQ1/KCNE1 cells, FluxOR thallium flux fluorescence;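 active = mean percent inhibition of duplicate wells above the buffer-only control mean plus 3 SD of those controls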
Hits are given with their value; i = inactive; nt = no result shown; + = active, no number. An excerpt weighted towards active compounds, which were near 3.8% of everything screened.

SMILES	KCNQ1 act	hERG protect	KCNK9 inh	KCNQ1 block	KCNK3 block	Kir21 block	KCNQ1 inh valid	CHO Tl flux	KCNQ2 spec	KCNQ1-KCNE1 inh	others
Oc1cc2ccccc2cc1-c1n[nH]c(=S)o1	i	i	i	7	i	i	i	i	i	i
COc1ccc(C(C)=O)cc1CSc1nncn1C	i	i	i	8	i	i	64	i	60%	35%
Cc1ccc(S(=O)(=O)NC(=O)c2cc(C)n(-c3ccc(N(C)C)cc3)c2C)cc1	i	i	i	6	i	i	30	i	i	i
c1cncc(CNc2ncnc3sccc23)c1	i	i	i	10	i	i	i	i	i	i
Cc1ccc(Cl)cc1N1CCN(C(=O)c2cc3c(=O)[nH]c4ccccc4c3n2C)CC1	i	i	i	12	i	i	110.0	i	104.3%	i	KCNQ1 ephys val=i
CCOCC(=O)Nc1ccc(S(=O)(=O)N2CCC(c3nc4ccccc4[nH]3)CC2)cc1	i	i	i	i	i	i	nt	nt	nt	nt
CC1Sc2ccc(S(=O)(=O)N3CCC(C(=O)N(C)Cc4ccccc4)CC3)cc2NC1=O (stereo not drawn)	i	i	i	i	i	i	nt	nt	nt	nt
Cc1cc(S(=O)(=O)NCCC2=CCCCC2)ccc1Br	i	i	i	7	i	i	i	i	68%	82%
N#Cc1c(-c2cccs2)nc(SCc2ccc(Cl)cc2)[nH]c1=O	i	i	i	8	i	i	i	i	i	i
COc1cccc(C(=O)Nc2cc(Cl)c(O)c(Cl)c2)c1	i	i	i	i	i	i	nt	nt	nt	nt
CCCn1nc(C(=O)Nc2ccc3c(c2)OCCO3)c2ccccc2c1=O	nt	nt	nt	nt	i	nt	nt	nt	nt	nt
CNc1ccc2c3c(cccc13)C(=O)N(C)C2=O	i	i	i	32	i	i	+	0.003	i	i
O=C(Nc1nc2ccc(F)cc2s1)C1CCN(S(=O)(=O)c2cc([N+](=O)[O-])ccc2Cl)CC1	i	i	i	15	i	i	158	0.37	118%	198%
Cc1ccc(S(=O)(=O)c2ccc(Oc3cccc(C)c3)cc2)cc1	i	i	i	8	i	i	112	i	108%	114%	KCNQ1 ephys val=i
Cc1ccc(-c2csc(=Nc3cccnc3)n2CCCN2CCCC2=O)cc1C	i	i	i	i	i	i	nt	nt	nt	nt
Cc1cc(NC(=O)CSCC(=O)Nc2cc(Cl)ccc2N2CCN(C)CC2)no1	nt	nt	nt	nt	i	nt	nt	nt	nt	nt
Cc1cc(=O)oc2c(C)c(OC(C)C(=O)NCc3ccccn3)ccc12 (stereo not drawn)	i	i	i	i	i	i	nt	nt	nt	nt
Cc1cc(Br)ccc1NC(=O)c1sc2ncnc(N3CCN(c4ccccn4)CC3)c2c1C	i	i	i	6	i	i	89	i	104%	82%	KCNQ1 ephys val=i
Cc1cccc2c1Sc1ccc(Cl)cc1CC2N1CCNCC1 (stereo not drawn)	i	i	i	9	-12	i	123	0.3	116%	166%
COc1ccccc1/C=C1\SC(=S)N(CCC(=O)NCCc2ccc(O)cc2)C1=O	i	i	i	i	i	i	nt	nt	nt	nt
COc1ccc(NC(=O)N(C)C[C@H]2Oc3c(NC(=O)C4CC4)cccc3C(=O)N([C@H](C)CO)C[C@@H]2C)cc1	nt	nt	nt	nt	i	nt	nt	nt	nt	nt
Cn1nc(-c2ccc(Cl)cc2)c2cc(C(=O)N3CCCC3)sc21	i	i	i	i	i	i	nt	nt	nt	nt
CC(C)Cc1nnc(NC(=O)c2cc(-c3ccccc3)nc3ccccc23)s1	i	i	i	6	i	i	121	i	80%	143%
NCCSc1c(-c2ccccc2)[nH]c2ccccc12	i	i	i	i	i	i	nt	nt	nt	nt
COc1ccc(NS(=O)(=O)c2ccc(-c3coc(C)n3)cc2)cc1OC	i	i	i	8	i	i	124.0	i	83.7%	36.5%	KCNQ1 ephys val=i
SMILES	KCNQ1 act	hERG protect	KCNK9 inh	KCNQ1 block	KCNK3 block	Kir21 block	KCNQ1 inh valid	CHO Tl flux	KCNQ2 spec	KCNQ1-KCNE1 inh	others
CCCn1c(SCC(=O)N2CCc3ccccc32)n[nH]c1=O	nt	nt	nt	nt	i	nt	nt	nt	nt	nt
COc1ccccc1C1CCN(c2ccc(CO)cc2[N+](=O)[O-])CC1	i	i	i	i	i	i	nt	nt	nt	nt
COC(=O)c1cc(OC)c(OC)cc1NC(=O)C(C)c1ccc([N+](=O)[O-])cc1 (stereo not drawn)	i	i	i	i	i	i	nt	nt	nt	nt
O=C(Nc1cccc(Cl)c1)N1CCSc2cc(Cl)ccc21	i	i	i	9	i	i	119.0	i	111.3%	68.5%
CCCOC(=O)C(C)n1cnc2scc(-c3ccc(C)cc3)c2c1=O (stereo not drawn)	i	i	i	9	i	i	93	i	70%	116%	KCNQ1 ephys val=+
Cc1ccc(OCC(=O)Nc2cccc(S(=O)(=O)N3CCCCCC3)c2)cc1C	i	i	i	7	i	i	96	i	99%	65%	KCNQ1 ephys val=i
O=C(NC1CCSc2ccccc21)c1cccc(Br)c1 (stereo not drawn)	i	i	i	7	i	i	32	i	83%	34%
COC(=O)C(Cc1c[nH]c2ccccc12)NC(=O)C(C)C (stereo not drawn)	i	i	i	i	i	i	nt	nt	nt	nt
O=S(=O)(c1ccccc1)c1nc(Nc2cccc(O)c2)sc1Cl	i	i	i	7	i	-5.5	94	i	78%	44%	KCNQ1 ephys val=i
O=C(CSc1ccc(-c2ccncc2)nn1)N1CCCCC1	i	i	i	i	i	i	nt	nt	nt	nt
Nc1ccc2nc(-c3ccccc3)c(-c3ccccc3)nc2c1	i	i	i	15	i	i	148.0	0.212	i	i
CCOc1ccc2nc(NC3=NC(C)(C)C=C(C)N3)nc(C)c2c1	i	i	i	10	i	i	88	i	i	92%
CC(C)(C)c1ccc(OCCC(=O)Nc2cccc(S(=O)(=O)N3CCCC3)c2)cc1	i	i	i	8	i	i	34	i	84%	66%
Cc1ccc(-c2csc(=Nc3cccnc3)n2CCCn2ccnc2)cc1C	i	i	i	12	i	-4.5	42	i	80%	i
O=C1N(Cc2cccc(Cl)c2)C[C@@H]2C[C@@H](c3cccn3-c3ccccn3)N3CCC[C@@]123	i	i	i	6	i	i	65	i	63%	46%
Cc1[nH]n(-c2ccccc2)c(=O)c1N=Nc1c(O)cc(S(=O)(=O)N(C)C)c2ccccc12	i	i	i	10	i	i	124.0	i	72.3%	i	KCNQ1 ephys val=i
